Compounds with a hit are over-represented: about 2.6% of the library has one in this group of screens.
RAD54 branch – inhibitors of human RAD54 branch migration; Q92698; inhibition, % at 10.4 µM; 360,000 compounds, 0.14% hits; RAD54 Holliday junction branch migration, FAM/BHQ fluorescence;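 active = mean normalized replicate activity at least 40 and at least half of replicates scoring 40 or more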;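 note: inhibitors cause a drop in the FAM fluorescence signal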
RAD52 inh – RAD52 (human) annealing inhibition; P43351; recombinant RAD52 DNA annealing, FRET fluorescence; inhibition, % at 18.7 µM; 360,000 compounds, 0.46% hits; AID 651710;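 active = every replicate showing at least 50% inhibition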
Target sequence (P43351 whole entry, looked up): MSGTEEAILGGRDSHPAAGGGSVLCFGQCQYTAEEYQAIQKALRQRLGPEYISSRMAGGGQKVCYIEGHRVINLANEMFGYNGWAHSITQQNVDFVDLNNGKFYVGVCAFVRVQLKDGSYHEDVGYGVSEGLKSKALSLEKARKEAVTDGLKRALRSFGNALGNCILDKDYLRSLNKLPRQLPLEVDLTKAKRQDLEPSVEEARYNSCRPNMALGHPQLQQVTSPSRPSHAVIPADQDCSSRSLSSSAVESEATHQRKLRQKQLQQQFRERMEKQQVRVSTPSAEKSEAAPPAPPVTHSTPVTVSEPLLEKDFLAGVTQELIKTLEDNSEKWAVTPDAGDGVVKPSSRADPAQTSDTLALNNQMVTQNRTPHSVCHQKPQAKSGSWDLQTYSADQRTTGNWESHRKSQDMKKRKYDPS
rRNA inh HTS – inhibitors of bacterial rRNA selective over humanized ribosomes; GFP signal change (wild-type ribosome), % (no concentration beside the values); 350,000 compounds, 1.6% hits; E. coli WT GFP vs humanized-ribosome RFP mutants, fluorescence, 24 h; active compounds read low; DMSO median 0, no signal -100; AID 720706;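 active = significant combined selectivity score with lowered wild-type GFP, culture density cut under 30%, mutant RFP and density less affected; inactive = any of these conditions unmet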
MLL AF4-AF9 inh – blocks AF4 peptide binding to human AF9; AID 651704; AlphaScreen, biotin-AF4 peptide binding to FLAG-AF9; inhibition, % at 10 µM; 350,000 compounds, 0.47% hits;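 active = every replicate reaching a set inhibition limit, whatever the replicate mean, cut at about 25% in these data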
E-selectin induc – induces E-selectin expression in human endothelial cells | P16581 | HUVEC E-selectin immunofluorescence imaging; normalized: neutral wells 0, TNF-alpha wells 100 | activation, % at 7.58 µM | 260,000 compounds, 0.37% hits;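 active = mean E-selectin-positive cell signal at least 10% of the positive control, reached in at least 60% of replicates, without over 20% cell loss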
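Assay system: HUVEC, human umbilical vein endothelial cells / Amount: 3,000 HUVEC/well / Controls: TNF-alpha positive control, DMSO neutral control / Compound dosing: single concentration / Medium: EGM-2 over gelatin coat / Evaluation: percent E-selectin-positive cells / Signal: immunofluorescence imaging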
INS-1E GSIS act – GLuc luminescence reporter in INS-1E cells, primary screen for activators of glucose-dependent secretion of insulin. INS-1E GLuc reporter insulin secretion, 2-3 h. activation, % at 16.6 µM. 370,000 compounds, 0.61% hits. AID 743287;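 active = lowest replicate activation of at least 40%, so every replicate reaches that level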
Each line names hits and unclear results; the compound was inactive in the other large screens.

COC(=O)C1=C(C)N(Cc2ccc(C(F)(F)F)cc2)C(=NCc2ccccc2C(F)(F)F)NC1c1cccc(Cl)c1 (centres undefined)	INS-1E GSIS act 241.7 (no result: RAD54 branch, MLL AF4-AF9 inh)
C[C@H](CO)N1C[C@H](C)[C@H](CN(C)Cc2ccc3c(c2)OCCN3C)OCc2ccccc2-c2c(n(C)c3ccccc23)C1=O	none (no result: RAD54 branch)
O=C(C[C@H]1CC[C@@H]2[C@H](COC[C@@H](O)CN2Cc2ccccc2)O1)NCCc1ccccc1	none
Cc1ccc(CNC(=O)Cn2c(=O)c3sccc3n(Cc3ccc([N+](=O)[O-])cc3)c2=O)cc1	INS-1E GSIS act 42.3 (no result: RAD54 branch, RAD52 inh, rRNA inh HTS, MLL AF4-AF9 inh)
O=C(Nc1ccc2oc(-c3cccnc3)nc2c1)c1ccc2c(c1)OCCO2	INS-1E GSIS act 43 (no result: RAD54 branch, RAD52 inh, rRNA inh HTS, MLL AF4-AF9 inh, E-selectin induc)
COc1cc(/C=C/C(=O)OCC(=O)NC(C)c2ccccc2)cc(OC)c1OC (centres undefined)	rRNA inh HTS -13.3 (no result: INS-1E GSIS act)
CO[C@H]1CN(C)C(=O)c2ccc(NC(C)=O)cc2OC[C@H](C)N(Cc2cccnc2)C[C@H]1C	none (no result: RAD54 branch, RAD52 inh, MLL AF4-AF9 inh)
O=C(CSc1ncc(-c2ccccc2)[nH]1)Nc1ccccc1	rRNA inh HTS -32 (no result: E-selectin induc)
Cc1cccc(OCC(=O)Nc2ccc(NC(=O)c3ccco3)cc2)c1	INS-1E GSIS act 75 (no result: E-selectin induc)
C[C@H](CO)N1C[C@H](C)[C@@H](CN(C)S(C)(=O)=O)Oc2ncc(C#CC3CCCCC3)cc2C1=O	none
COCC#Cc1ccc2c(c1)O[C@@H](CN(C)Cc1ccccn1)[C@@H](C)CN([C@H](C)CO)S2(=O)=O	none
C[C@H]1CN([C@@H](C)CO)C(=O)c2cc(NC(=O)Nc3ccc(F)cc3)ccc2O[C@H]1CN(C)Cc1ccc(C(=O)O)cc1	none
CN1CCCCCC1C(=O)N1CCC(N2CCC(C(=O)N3CCOCC3)CC2)CC1 (centres undefined)	INS-1E GSIS act 49
Cc1ccc(S(=O)(=O)Nc2cccc3c2O[C@@H](CN(C)S(C)(=O)=O)[C@@H](C)CN([C@@H](C)CO)C3=O)cc1	none
CC1CCN(C(=O)c2cccc(S(=O)(=O)N3CCN(c4ccccc4)CC3)c2)CC1	INS-1E GSIS act 42 (no result: RAD54 branch)
Cc1cccc(S(=O)(=O)N2C[C@@H]3N[C@H](C2)C3c2ccc(-c3cccnc3)cc2)c1 (some centres undefined)	none (no result: RAD54 branch)
COc1ccc2nc(NC(=O)C34CC5CC(CC(NC(C)=O)(C5)C3)C4)sc2c1	rRNA inh HTS -27
CN(C)CC#Cc1ccc([C@H]2[C@@H](CO)N3CCCCN(CC4CC4)C[C@@H]23)cc1	RAD52 inh 60.9
CN(C)CC#Cc1ccc([C@@H]2[C@H](CO)N3CCCCN(CC4CCOCC4)C[C@@H]23)cc1	none (no result: MLL AF4-AF9 inh)
C[C@H]1CCCCO[C@@H](CN(C)C(=O)Cc2ccccc2)[C@@H](C)CN([C@@H](C)CO)C(=O)c2cc(NS(=O)(=O)c3cn(C)cn3)ccc2O1	none
Cc1onc(-c2c(F)cccc2Cl)c1-c1nnc(-c2ccc(C(F)(F)F)cc2)o1	none
CO[C@H]1CN(C)C(=O)c2ccc(NC(=O)C3CCOCC3)cc2OC[C@H](C)N(Cc2nccs2)C[C@@H]1C	none (no result: RAD54 branch)
CCCOc1ccc(N2C(=O)CC(SCCc3nc4ccccc4[nH]3)C2=O)cc1 (centres undefined)	rRNA inh HTS -31 (no result: RAD54 branch)
Oc1ccccc1C=NCC(O)c1ccccc1 (centres undefined)	none (no result: E-selectin induc)
O=C(/C=C/C(=O)N1CCc2ccccc2C1)N1CCc2ccccc2C1	rRNA inh HTS -22 (no result: RAD54 branch)
CCOc1ccc(CCNC(=O)COC(=O)/C=C/c2ccco2)cc1OCC	INS-1E GSIS act 44.3
CC(=O)N1[C@@H]2Cn3c(ccc(-c4ccccc4)c3=O)[C@H]1[C@@H](C(=O)Nc1ccccc1)[C@@H]2CO	none
O=S(=O)(Nc1ccc(-n2cccc2)cc1)c1ccc(Cl)c(Cl)c1	rRNA inh HTS -45.2 (no result: RAD54 branch, E-selectin induc)
CC(=O)Nc1ccc(NC(=S)NC(=O)/C=C/c2ccc(Cl)cc2)cc1	none (no result: RAD54 branch, E-selectin induc)
C[C@@H]1CN([C@H](C)CO)C(=O)c2cc(NC(=O)Nc3ccc(F)cc3)ccc2O[C@H]1CN(C)S(=O)(=O)c1cccs1	E-selectin induc 38.7
COc1ccc(S(=O)(=O)Nc2ccc3c(c2)C(=O)N([C@@H](C)CO)C[C@H](C)[C@@H](CN(C)Cc2ccccc2)OCCCC[C@H](C)O3)cc1	none (no result: RAD52 inh, MLL AF4-AF9 inh)
COc1ccc(S(=O)(=O)N[C@@H]2CC[C@@H](CC(=O)NCCc3ccncc3)O[C@@H]2CO)cc1	none
O=C(CNc1ccccc1)N/N=C/c1ccc2c(c1)OCO2	E-selectin induc 31 (no result: RAD54 branch)
COc1ccc(-c2cn3cc(C)ccc3n2)cc1F	rRNA inh HTS -31
COc1cc(C(=O)NC2CCN(C)CC2)ccc1Nc1ncc2c(n1)N(C1CCCC1)CCC(=O)N2C(C)C	none (no result: RAD52 inh, rRNA inh HTS, MLL AF4-AF9 inh, E-selectin induc, INS-1E GSIS act)
CC(/C=C1\SC(=S)N(NS(=O)(=O)c2ccccc2)C1=O)=C\c1ccccc1	rRNA inh HTS -43
O=C(C[C@@H]1CC[C@@H](NC(=O)c2ccncc2)[C@H](CO)O1)NCC1CC1	none
COc1ccc(C(NC(=O)C2CCN(CCOc3ccc(Cl)cc3Cl)CC2)c2cccs2)cc1 (centres undefined)	none (no result: INS-1E GSIS act)
O=C(Cc1ccccc1)NC[C@H]1N[C@H](CO)[C@@H]1c1ccc(-c2ccccc2)cc1	none (no result: RAD54 branch)
COc1ccc(OC)c2c1C(=O)C(Cl)=C(Cl)C2=O	INS-1E GSIS act 58.3
CCCC#Cc1ccc([C@H]2[C@H]3CN(S(=O)(=O)Cc4ccccc4)CC(=O)N3[C@H]2CO)cc1	none (no result: RAD54 branch)
C/C(=N\O)c1cccc(Br)c1	rRNA inh HTS -25.2 (no result: RAD54 branch)
COc1ccc(NC(=O)N2C[C@@H](O)COC[C@@H]3O[C@H](CC(=O)NCc4ccccc4OC)CC[C@H]32)cc1	none
CCOc1cc(C2C3=C(CC(C)(C)CC3=O)Nc3n[nH]c(C)c32)ccc1O (centres undefined)	INS-1E GSIS act 42.8 (no result: RAD54 branch, E-selectin induc)
C[C@@H]1CCCCO[C@H](CN(C)C)[C@H](C)CN([C@@H](C)CO)C(=O)c2cc(NC(=O)CCCN(C)C)ccc2O1	none
CCS(=O)(=O)N1CC2(CN(Cc3ccccc3OC)[C@H](CO)c3c2c2ccc(OC)cc2n3C)C1	none (no result: RAD54 branch, RAD52 inh)
O=C(COc1ccc(Cl)cc1)Nc1ncc([N+](=O)[O-])s1	rRNA inh HTS -24 (no result: RAD54 branch, INS-1E GSIS act)

Bioassay records: PubChem BioAssay, Broad Institute
